The target in assay [1] is T1, 5-hydroxytryptamine receptor 3A (Mus musculus) (UniProt P23979).
T1 sequence (whole entry): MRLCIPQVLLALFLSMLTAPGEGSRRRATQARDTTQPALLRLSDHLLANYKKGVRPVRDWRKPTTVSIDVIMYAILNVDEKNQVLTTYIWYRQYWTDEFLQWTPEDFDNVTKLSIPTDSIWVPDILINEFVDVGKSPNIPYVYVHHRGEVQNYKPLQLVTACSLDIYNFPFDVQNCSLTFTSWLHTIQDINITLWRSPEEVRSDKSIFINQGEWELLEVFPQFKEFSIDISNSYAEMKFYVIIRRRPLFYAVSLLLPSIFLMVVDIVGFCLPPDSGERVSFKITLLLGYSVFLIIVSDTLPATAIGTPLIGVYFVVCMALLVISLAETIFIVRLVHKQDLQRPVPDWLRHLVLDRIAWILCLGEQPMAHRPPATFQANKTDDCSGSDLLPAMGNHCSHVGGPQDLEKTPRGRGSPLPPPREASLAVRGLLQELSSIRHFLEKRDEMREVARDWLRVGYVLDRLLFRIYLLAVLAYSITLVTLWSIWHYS
The assay can be described thus: Antagonist activity at 5-HT3 receptor in mouse TG sensory neurons assessed as inhibition of 5-HT3 receptor agonist 5-HT-evoked currents at 1 uM pre-applied before 5-HT addition. Summed up: (§1)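 In mouse trigeminal sensory neurons, test compound was preapplied at 1 μM, then 10 μM GABA (GABAA) or 10 μM 5-HT (5-HT3) was applied. Current amplitudes were normalized to the control current evoked by the same agonist alone. N = 5 cells.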

The species named for another assay is Mus musculus. The assay can be described thus: Antagonist activity at GABAA receptor in mouse TG sensory neurons assesed as inhibition of GABAA receptor agonist GABA-evoked currents at 1 uM pre-applied before GABA addition. Put shortly:
as §1

For a further assay, the target named is T2, P2X purinoceptor 4 (Homo sapiens, UniProt Q99571).
T2 sequence (Q99571 whole entry): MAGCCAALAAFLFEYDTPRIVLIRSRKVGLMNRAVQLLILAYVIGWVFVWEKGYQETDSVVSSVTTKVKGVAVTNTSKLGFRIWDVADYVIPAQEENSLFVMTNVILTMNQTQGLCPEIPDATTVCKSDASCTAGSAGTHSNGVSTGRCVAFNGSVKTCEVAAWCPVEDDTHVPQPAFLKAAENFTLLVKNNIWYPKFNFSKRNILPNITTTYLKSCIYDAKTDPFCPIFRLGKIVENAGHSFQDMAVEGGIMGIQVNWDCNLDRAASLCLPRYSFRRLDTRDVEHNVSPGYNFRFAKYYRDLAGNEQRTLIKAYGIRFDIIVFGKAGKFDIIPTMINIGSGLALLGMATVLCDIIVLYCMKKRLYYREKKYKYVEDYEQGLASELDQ
The assay can be described thus: Antagonist activity at human P2X4R transfected in human 1321N1 cells assessed as inhibition of ATP-induced calcium influx. The format is cell-based. Put shortly:
(§2)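 1321N1 astrocytoma cells stably expressing human P2X1, P2X2, P2X3 or P2X4 receptor. Calcium influx was induced by ATP at the EC80 for each subtype. Results are given as IC50 (μM) or % inhibition at the indicated concentration.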

In assay [2] the target is T3, P2X purinoceptor 2 (Homo sapiens) (UniProt Q9UBL9).
T3 sequence (whole entry): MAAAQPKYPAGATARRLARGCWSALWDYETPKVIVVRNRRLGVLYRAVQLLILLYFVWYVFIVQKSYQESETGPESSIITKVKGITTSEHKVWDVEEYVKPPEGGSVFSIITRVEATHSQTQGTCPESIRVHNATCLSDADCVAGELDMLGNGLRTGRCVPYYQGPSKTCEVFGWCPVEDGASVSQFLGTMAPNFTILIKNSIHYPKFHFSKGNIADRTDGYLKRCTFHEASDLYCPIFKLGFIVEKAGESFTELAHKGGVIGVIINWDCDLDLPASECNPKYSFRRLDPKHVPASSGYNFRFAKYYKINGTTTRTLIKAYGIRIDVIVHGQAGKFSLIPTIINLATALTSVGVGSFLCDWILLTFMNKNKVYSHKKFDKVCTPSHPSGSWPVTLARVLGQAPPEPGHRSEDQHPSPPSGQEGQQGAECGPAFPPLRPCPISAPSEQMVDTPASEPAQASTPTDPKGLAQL
The assay can be described thus: Antagonist activity at human P2X2R transfected in human 1321N1 cells assessed as inhibition of ATP-induced calcium influx relative to control. In kind it is cell-based. As to conditions: concentration not given here. Put shortly: as §2

Assay [3] addresses T4, P2X purinoceptor 1 (Homo sapiens) (UniProt P51575).
T4 sequence (whole entry): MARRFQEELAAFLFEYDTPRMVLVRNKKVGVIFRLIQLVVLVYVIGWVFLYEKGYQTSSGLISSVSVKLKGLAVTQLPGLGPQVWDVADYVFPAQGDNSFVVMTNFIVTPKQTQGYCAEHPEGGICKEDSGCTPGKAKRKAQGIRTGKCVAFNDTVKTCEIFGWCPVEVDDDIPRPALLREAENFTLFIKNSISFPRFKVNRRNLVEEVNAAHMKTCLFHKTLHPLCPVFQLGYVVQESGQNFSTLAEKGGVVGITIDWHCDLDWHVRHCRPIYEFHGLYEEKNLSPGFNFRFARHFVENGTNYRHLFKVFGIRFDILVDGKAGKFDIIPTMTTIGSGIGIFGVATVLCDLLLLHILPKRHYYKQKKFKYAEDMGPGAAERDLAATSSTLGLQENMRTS
The assay can be described thus: Antagonist activity at human P2X1R transfected in human 1321N1 cells assessed as inhibition of ATP-induced calcium influx relative to control. As to conditions: concentration not given here. The format is cell-based. Put shortly:
as §2

The target of assay [4] is T5, P2X purinoceptor 3 (Mus musculus) (UniProt Q3UR32).
T5 sequence (whole entry): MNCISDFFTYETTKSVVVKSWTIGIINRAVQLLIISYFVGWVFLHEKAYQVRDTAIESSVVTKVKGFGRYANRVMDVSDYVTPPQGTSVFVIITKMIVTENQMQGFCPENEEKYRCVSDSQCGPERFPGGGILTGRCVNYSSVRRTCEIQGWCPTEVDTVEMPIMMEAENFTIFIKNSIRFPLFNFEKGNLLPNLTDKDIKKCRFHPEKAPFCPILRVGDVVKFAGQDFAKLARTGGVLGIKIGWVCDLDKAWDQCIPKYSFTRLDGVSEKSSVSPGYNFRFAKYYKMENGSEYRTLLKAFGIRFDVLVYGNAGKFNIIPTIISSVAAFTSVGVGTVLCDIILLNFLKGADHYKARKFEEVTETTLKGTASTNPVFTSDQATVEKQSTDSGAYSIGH
The assay can be described thus: Agonist activity at P2X3R in mouse TG sensory neurons assessed as induction of channel current at 1 uM at -65 mV holding potential by whole cell voltage clamp method relative to alpha,beta-meATP.

For assay [5], the species on record is Homo sapiens. The assay can be described thus: Selectivity ratio of IC50 for human P2X1R transfected in human […] 1321N1 cells to IC50 for human transfected in human 1321N1 cells. In kind it is cell-based.
Assay [6] is filed under the species Homo sapiens. The assay can be described thus: Selectivity ratio of IC50 for human P2X4R transfected in human […] 1321N1 cells to IC50 for human transfected in human 1321N1 cells. In kind it is cell-based.
For assay [7], the target named is T6, P2X purinoceptor 4 (Homo sapiens) (UniProt Q99571).
T6 sequence (whole entry): T2 sequence (Q99571 whole entry)
Description: Antagonist activity at human P2X4R transfected in human 1321N1 cells assessed as inhibition of ATP-induced calcium influx relative to control. The format is cell-based. As to conditions: concentration not given here. Summed up: as §2

Calls of active or inactive are those of the source. The rule behind the calls is not given here. A value given as a limit tells only on which side of the number the result lay.

Regarding `Nc1ncnc2c1ncn2[C@@H]1O[C@H](COP(=O)(O)CP(=O)(O)OP(=O)(O)O)[C@H]2OC3(CCCCC3)O[C@H]21`, the inhibition entry (in assay [1]; in the assay listed under Mus musculus) was “inactive” each time. Besides, on P2X purinoceptor 4, the concentration for half-maximal inhibition (IC50) is > 100 µM. Besides, the inhibition in assay [2] is 9%; in assay [3] it was -1%.

`CC1(C)O[C@@H]2[C@H](O1)[C@@H](COP(=O)(O)OP(=O)(O)OP(=O)(O)O)O[C@H]2n1cnc2c(N)ncnc21`: the inhibition entry (in assay [1]; in the assay filed under Mus musculus) was “inactive” each time. The Activity in [4] was found to be 23%. Moreover, on P2X purinoceptor 4, the IC50 amounted to 48 µM. Also, the Ratio IC50 was 10 in the assay filed under Homo sapiens [5] and 12 in the assay filed under Homo sapiens [6]. Moreover, the inhibition in assay [2] came out at 6%.

Consider `Nc1ncnc2c1ncn2[C@@H]1O[C@H](COP(=O)(O)OP(=O)(O)OP(=O)(O)O)[C@H]2OCO[C@H]21`, for which the inhibition was found to be 12% in [7], 36% in assay [2] and 1% in [3]. For the same compound, the concentration for half-maximal inhibition (IC50) at P2X purinoceptor 4 was > 100 µM.

The values above are taken from ChEMBL document CHEMBL4433213, “Investigation on 2',3'-O-Substituted ATP Derivatives and Analogs as Novel P2X3 Receptor Antagonists” (ACS Med Chem Lett, 2019).
